Columns and labels:
[1] = system: Leishmania amazonensis; assay: Antileishmanial activity against GFP tagged Leishmania amazonensis Josefa amastigote infected mouse peritoneal macrophages at 50 uM after 72 hrs; format: functional
Method in brief: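 GFP L. amazonensis (Josefa)-infected mouse peritoneal macrophages (10⁶ cells, 5 × 10⁶ promastigotes, 4 h at 37 °C), washed, exposed to compound for 72 h in 1% DMSO. Monolayer fluorescence measured. Percent inhibition scaled between untreated infected cells and uninfected macrophages. Vehicle control was 1% DMSO. Triplicate means with SD.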

[2] = system: Leishmania amazonensis; assay: Antileishmanial activity against GFP tagged Leishmania amazonensis Josefa promastigote at 50 uM; format: functional
Method in brief: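 Triplicate wells of 10⁵ GFP-transfected promastigotes in DMEM with 5% serum and 1% DMSO, with compound, held 72 h at 27 °C. Fluorescence intensity read on a plate fluorometer. Results given as percent inhibition, mean of triplicates with SD.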

[3] = system: Peritoneal macrophage cell; assay: Effect on nitric oxide production in mouse peritoneal macrophages at 50 uM after 48 hrs; format: functional
Method in brief: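 Supernatants from mouse peritoneal macrophage cultures incubated 48 h with compound. Nitrite measured by a modified Griess method. IFN-gamma at 10 U/ml served as positive control. Triplicate means.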

[4] = Cytotoxicity against mouse peritoneal macrophages assessed as LDH release at 50 uM after 48 hrs; format: cell-based; details: peritoneal macrophage cell
Method in brief: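 Uninfected adherent mouse peritoneal macrophages exposed to compound for 48 h at 37 °C. LDH released into the medium measured with a commercial kit. 2% Triton X-100 set maximum release and 1% DMSO set minimum. Triplicate means with SD.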

[5] = system: Leishmania amazonensis; assay: Antiamastigote activity against GFP tagged […] amastigote infected mouse peritoneal macrophages; format: functional, organism-based
Method in brief: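 Mouse peritoneal macrophages (10⁶) infected 4 h at 37 °C with 5 × 10⁶ GFP-expressing L. amazonensis (Josefa) promastigotes, washed, then cultured 72 h with compound in 1% DMSO. Monolayer fluorescence read as parasite growth. Uninfected macrophages set maximum inhibition and untreated infected cells set minimum. IC50 obtained by linear regression.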

| Compound | Activity [1] | Activity [2] | Activity [3] | Activity [4] | IC50 [5] |
| --- | --- | --- | --- | --- | --- |
| C=C(C(=O)OC)C(O)c1ccccc1 (stereo unspecified) | 14.4% | 37.6% | -2.1 µM | 0% | – |
| C=C(C(=O)OC)C(O)c1ccc(F)cc1 (stereo unspecified) | 33.6% | 32.4% | -4.8 µM | 0% | – |
| C=C(C(=O)OC)C(O)c1ccc(C)cc1 (stereo unspecified) | 28.7% | 32.4% | -3.7 µM | 0% | – |
| C=C(C#N)C(O)c1ccc2ccccc2c1 (stereo unspecified) | 95.6% | 24% | -7.1 µM | 26.6% | 11.2 µM |
| C=C(C#N)C(O)c1ccc2c(c1)OCO2 (stereo unspecified) | 9.1% | 25.5% | -2.1 µM | 0% | – |
| C=C(C#N)C(O)c1ccc(C(F)(F)F)cc1 (stereo unspecified) | 86% | 62.8% | -4 µM | 36.3% | – |
| C=C(C#N)C(O)c1ccc(O)c(OC)c1 (stereo unspecified) | 19.7% | 6.6% | -2.3 µM | 0% | – |
| C=C(C(=O)OC)C(O)c1cccnc1 (stereo unspecified) | 8.9% | 39.6% | 0.1 µM | 13.2% | – |
| pentostam | 35.3% | 0% | 0 µM | – | – |
| C=C(C#N)C(O)c1ccc([N+](=O)[O-])cc1 (stereo unspecified) | 93.9% | 47% | 5 µM | 41.7% | – |
| C=C(C(=O)OC)C(O)c1ccc([N+](=O)[O-])cc1 (stereo unspecified) | 80.6% | 67.3% | -3.7 µM | 41.6% | – |
| C=C(C#N)C(O)c1cc(OC)ccc1OC (stereo unspecified) | 35.3% | 22.3% | -4.9 µM | 0% | – |
| C=C(C#N)C(O)c1ccc(Br)cc1 (stereo unspecified) | 84.3% | 17.5% | 2.5 µM | 0% | 12.5 µM |
| C=C(C(=O)OC)C(O)c1ccc(C(F)(F)F)cc1 (stereo unspecified) | 89% | 67.6% | -3.5 µM | 36.2% | 42.8 µM |
| C=C(C#N)C(O)c1ccccc1OC (stereo unspecified) | 14.7% | 30% | 0.4 µM | 6.1% | – |
| C=C(C#N)C(O)c1ccccc1 (stereo unspecified) | 48.1% | 42.2% | -1.6 µM | 0% | 49.3 µM |
| C=C(C#N)C(OC(C)=O)c1ccc([N+](=O)[O-])cc1 (stereo unspecified) | 21.5% | 59.3% | 0 µM | 0% | – |
